Experimental data taken from ChEMBL document CHEMBL5058577, “EUbOPEN Chemogenomics Library 2 (Multiplex)” (2022).

System: Fibroblast
Test: Multiplex assay against human fibroblast
Assay type: toxicity, cell-based
Summary of the method: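 Values for tubulin, mitochondrial-mass and membrane-permeability phenotypes are per cents of cells with healthy nuclei. These cells were identified by CellPathfinder machine-learning gating of live cells that had been stained at seeding with Hoechst33342, BioTracker Green Microtubule Cytoskeleton Dye, MitoTracker Red and Annexin V Alexa Fluor 680 and imaged on a CQ1 microscope at 37°C and 5% CO2 after compound addition. The gating first set Hoechst high-intensity objects apart from normal cells, then split normal cells into healthy, pyknosed or fragmented nuclei, and pyknosed cells into mitotic or apoptotic.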

[1] = 12 h, 1 µM, compound concentration 1 uM, replicate 1
[2] = 12 h, 1 µM, compound concentration 1 uM, replicate 2
[3] = 12 h, 10 µM, compound concentration 10 uM, replicate 1
[4] = 12 h, 10 µM, compound concentration 10 uM, replicate 2
[5] = 24 h, 1 µM, compound concentration 1 uM, replicate 1
[6] = 24 h, 1 µM, compound concentration 1 uM, replicate 2
[7] = 24 h, 10 µM, compound concentration 10 uM, replicate 1
[8] = 24 h, 10 µM, compound concentration 10 uM, replicate 2
[9] = 48 h, 1 µM, compound concentration 1 uM, replicate 1
[10] = 48 h, 1 µM, compound concentration 1 uM, replicate 2
[11] = 48 h, 10 µM, compound concentration 10 uM, replicate 1
[12] = 48 h, 10 µM, compound concentration 10 uM, replicate 2

Cc1sc2c(c1C)C(c1ccc(Cl)cc1)=N[C@@H](CC(=O)NCCCCCCCCNC(=O)COc1cccc3c1C(=O)N(C1CCC(=O)NC1=O)C3=O)c1nnc(C)n1-2 (some centres not stated)
Population Apoptotic (%) [1]: 57%
Population Fragmented Nuclei (%) [1]: 10%
Population Healthy Nuclei (%) [1]: 72%
Population Hoechst High Intensity Objects (%) [1]: 3%
Population Membrane Permeable-Phenotype (%) [1]: 1%
Population Mitochondria Different-Phenotype (%) [1]: 4%
Population Mitotic Cells (%) [1]: 42%
Population Normal (%) [1]: 96%
Population Pyknosed Nuclei (%) [1]: 16%
Population Tubulin-Different-Phenotype (%) [1]: 25%
Total Cell Count [1]: 118
Population Apoptotic (%) [2]: 42%
Population Fragmented Nuclei (%) [2]: 34%
Population Healthy Nuclei (%) [2]: 34%
Population Hoechst High Intensity Objects (%) [2]: 6%
Population Membrane Permeable-Phenotype (%) [2]: 23%
Population Mitochondria Different-Phenotype (%) [2]: 23%
Population Mitotic Cells (%) [2]: 57%
Population Normal (%) [2]: 93%
Population Pyknosed Nuclei (%) [2]: 31%
Population Tubulin-Different-Phenotype (%) [2]: 66%
Total Cell Count [2]: 94
Population Apoptotic (%) [3]: 54%
Population Fragmented Nuclei (%) [3]: 13%
Population Healthy Nuclei (%) [3]: 56%
Population Hoechst High Intensity Objects (%) [3]: 11%
Population Membrane Permeable-Phenotype (%) [3]: 1%
Population Mitochondria Different-Phenotype (%) [3]: 19%
Population Mitotic Cells (%) [3]: 45%
Population Normal (%) [3]: 88%
Population Pyknosed Nuclei (%) [3]: 30%
Population Tubulin-Different-Phenotype (%) [3]: 50%
Total Cell Count [3]: 171
Population Apoptotic (%) [4]: 44%
Population Fragmented Nuclei (%) [4]: 27%
Population Healthy Nuclei (%) [4]: 27%
Population Hoechst High Intensity Objects (%) [4]: 17%
Population Membrane Permeable-Phenotype (%) [4]: 7%
Population Mitochondria Different-Phenotype (%) [4]: 26%
Population Mitotic Cells (%) [4]: 55%
Population Normal (%) [4]: 82%
Population Pyknosed Nuclei (%) [4]: 45%
Population Tubulin-Different-Phenotype (%) [4]: 69%
Total Cell Count [4]: 115
Population Apoptotic (%) [5]: 56%
Population Fragmented Nuclei (%) [5]: 20%
Population Healthy Nuclei (%) [5]: 53%
Population Hoechst High Intensity Objects (%) [5]: 10%
Population Membrane Permeable-Phenotype (%) [5]: 3%
Population Mitochondria Different-Phenotype (%) [5]: 3%
Population Mitotic Cells (%) [5]: 44%
Population Normal (%) [5]: 89%
Population Pyknosed Nuclei (%) [5]: 26%
Population Tubulin-Different-Phenotype (%) [5]: 25%
Total Cell Count [5]: 107
Population Apoptotic (%) [6]: 65%
Population Fragmented Nuclei (%) [6]: 41%
Population Healthy Nuclei (%) [6]: 32%
Population Hoechst High Intensity Objects (%) [6]: 3%
Population Membrane Permeable-Phenotype (%) [6]: 16%
Population Mitochondria Different-Phenotype (%) [6]: 20%
Population Mitotic Cells (%) [6]: 35%
Population Normal (%) [6]: 96%
Population Pyknosed Nuclei (%) [6]: 25%
Population Tubulin-Different-Phenotype (%) [6]: 72%
Total Cell Count [6]: 80
Population Apoptotic (%) [7]: 67%
Population Fragmented Nuclei (%) [7]: 20%
Population Healthy Nuclei (%) [7]: 38%
Population Hoechst High Intensity Objects (%) [7]: 13%
Population Membrane Permeable-Phenotype (%) [7]: 3%
Population Mitochondria Different-Phenotype (%) [7]: 9%
Population Mitotic Cells (%) [7]: 32%
Population Normal (%) [7]: 86%
Population Pyknosed Nuclei (%) [7]: 41%
Population Tubulin-Different-Phenotype (%) [7]: 47%
Total Cell Count [7]: 154
Population Apoptotic (%) [8]: 44%
Population Fragmented Nuclei (%) [8]: 25%
Population Healthy Nuclei (%) [8]: 32%
Population Hoechst High Intensity Objects (%) [8]: 12%
Population Membrane Permeable-Phenotype (%) [8]: 17%
Population Mitochondria Different-Phenotype (%) [8]: 20%
Population Mitotic Cells (%) [8]: 55%
Population Normal (%) [8]: 87%
Population Pyknosed Nuclei (%) [8]: 42%
Population Tubulin-Different-Phenotype (%) [8]: 68%
Total Cell Count [8]: 103
Population Apoptotic (%) [9]: 88%
Population Fragmented Nuclei (%) [9]: 41%
Population Healthy Nuclei (%) [9]: 24%
Population Hoechst High Intensity Objects (%) [9]: 27%
Population Membrane Permeable-Phenotype (%) [9]: 0%
Population Mitochondria Different-Phenotype (%) [9]: 0%
Population Mitotic Cells (%) [9]: 12%
Population Normal (%) [9]: 72%
Population Pyknosed Nuclei (%) [9]: 33%
Population Tubulin-Different-Phenotype (%) [9]: 33%
Total Cell Count [9]: 102
Population Apoptotic (%) [10]: 93%
Population Fragmented Nuclei (%) [10]: 42%
Population Healthy Nuclei (%) [10]: 37%
Population Hoechst High Intensity Objects (%) [10]: 8%
Population Membrane Permeable-Phenotype (%) [10]: 27%
Population Mitochondria Different-Phenotype (%) [10]: 20%
Population Mitotic Cells (%) [10]: 6%
Population Normal (%) [10]: 91%
Population Pyknosed Nuclei (%) [10]: 20%
Population Tubulin-Different-Phenotype (%) [10]: 82%
Total Cell Count [10]: 85
Population Apoptotic (%) [11]: 86%
Population Fragmented Nuclei (%) [11]: 40%
Population Healthy Nuclei (%) [11]: 20%
Population Hoechst High Intensity Objects (%) [11]: 38%
Population Membrane Permeable-Phenotype (%) [11]: 5%
Population Mitochondria Different-Phenotype (%) [11]: 10%
Population Mitotic Cells (%) [11]: 13%
Population Normal (%) [11]: 61%
Population Pyknosed Nuclei (%) [11]: 38%
Population Tubulin-Different-Phenotype (%) [11]: 55%
Total Cell Count [11]: 156
Population Apoptotic (%) [12]: 57%
Population Fragmented Nuclei (%) [12]: 38%
Population Healthy Nuclei (%) [12]: 38%
Population Hoechst High Intensity Objects (%) [12]: 15%
Population Membrane Permeable-Phenotype (%) [12]: 14%
Population Mitochondria Different-Phenotype (%) [12]: 14%
Population Mitotic Cells (%) [12]: 42%
Population Normal (%) [12]: 84%
Population Pyknosed Nuclei (%) [12]: 23%
Population Tubulin-Different-Phenotype (%) [12]: 80%
Total Cell Count [12]: 108
